According to PubChem BioAssay AID493091 (Sanford-Burnham Center for Chemical Genomics, 2011):
Hit rate of the full screen: of about 340,000 compounds, about 3,000 (0.88%) were called active. The full list was thinned out, with actives kept by preference. Values without a mark were called inactive.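 The calls were made as follows: active = inhibition above about 50% at 20 µM (limit read from the data); inactive = the rest.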

What follows are molecules tested against Carboxy-terminal domain RNA polymerase II polypeptide A small phosphatase 1 (Homo sapiens) (UniProt Q9GZU7) (assay: Scp-1 phosphatase inhibitors, primary screen, biochemical, colorimetric, uHTS (AID 493091;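 also: plate controls were DMSO wells with enzyme for no effect and wells lacking enzyme for full effect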)). Conditions: Recombinant Scp1, phosphopeptide, malachite green phosphate absorbance; at 20 µM; stronger effect = higher value.
Sequence of Carboxy-terminal domain RNA polymerase II polypeptide A small phosphatase 1 (Homo sapiens) (Q9GZU7 76-261 limits assumed): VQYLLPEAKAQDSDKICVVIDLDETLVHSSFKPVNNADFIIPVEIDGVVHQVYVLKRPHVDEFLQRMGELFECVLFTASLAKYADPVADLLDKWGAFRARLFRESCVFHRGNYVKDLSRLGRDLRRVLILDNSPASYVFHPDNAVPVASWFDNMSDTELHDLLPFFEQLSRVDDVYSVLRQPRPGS
Procedure, shortened: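 Test system: SCP-1 phosphatase catalytic domain, residues 76-261; measured by: colorimetric phosphate reagent with accelerator and stabiliser, absorbance at 630 nm; timing: enzyme reaction 45 min at room temperature, colour 5 min, stabilisation 30 min; also added: Phosphorylated 17-residue peptide substrate; compound dosing: one concentration, 20 µM, with 1.0% DMSO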
With CCN(CC)CCOC(=O)c1cc2cc(COC)ccc2o1 the inhibition was 70.7% (active). CC1CNCCN1c1ccc(Cl)cc1 (stereo not given) was tested, and the inhibition was 2.17%. CC(=O)Nc1ccc(C(=O)C(Cc2ccccc2)N(C)C)cc1 (stereo not given) was tested, and the inhibition was -12.1%. Work on CC(=O)N(C1=NCCCS1)c1ccccc1F yielded an inhibition of -8.48%. For COc1ccccc1N=C1SCCCN1C, the inhibition was 95.3% (active). In the case of CCN(CC)C(=O)Oc1ccc(NC(=O)N2CCOCC2)cc1, the inhibition is reported as -3.55%. For CN(C)C(=O)Oc1ccc2c(c1)O/C(=C\c1ccccc1)C2=O, the inhibition was -15.9%. CSc1ccc(C(=O)C2CCCN(Cc3ccn[nH]3)C2)cc1 (stereo not given) showed an inhibition of -7.2%. For O=c1[nH]c(=O)n(CCc2ccc(F)cc2)c(O)c1/C=N/N1CCCCC1, the inhibition was 51% (active). O=C(O)CCn1cc(C=C2C(=O)NC(=S)NC2=O)c(-c2cccc(Br)c2)n1 was tested, and the inhibition was 69.2% (active). Work on COc1cccc(N2C(=O)NC(=O)/C(=C\c3ccc([N+](=O)[O-])s3)C2=O)c1 yielded an inhibition of 17.3%. For COc1ccc(N2C(=O)/C(=C/c3ccco3)C(=O)NC2=S)cc1, the inhibition was 92.7% (active). CN1CCN(Cc2ccc(OC(F)(F)F)cc2)CC1 showed an inhibition of 22.4%. Work on COc1ccccc1N=Nc1c(O)[nH]c(=S)[nH]c1=O yielded an inhibition of 9.19%. COc1ccc2c(c1)NP(=S)(c1ccccc1)N2 (stereo not given) showed an inhibition of 0.52%. O=c1[nH]c(=O)n(CCc2ccccc2)c(O)c1/C=N/N1CCOCC1 gave an inhibition of -5.04%. For Nc1ccc(Cc2ccc(N)c(Cl)c2)cc1Cl, the inhibition was -6.26%. COC(=O)C1=C(c2cc3ccccc3s2)C[C@@H]2CC[C@H]1N2C(=O)NCc1cccc2ccccc12 gave an inhibition of -7.13%. O=c1[nH]c(=O)n(-c2ccc(F)cc2)c(O)c1C=NCCN1CCCCC1 was tested, and the inhibition was -0.8%. Cc1ccc(S(=O)(=O)N(C)c2ccc(C(=O)NCC3(N(C)C)CCCCC3)cc2)cc1 gave an inhibition of -2.43%. Work on Cc1ccc(C2CN(C)CC2C(=O)c2ccc(F)cc2)cc1 (stereo not given) yielded an inhibition of 2.83%. O=C(Cc1ccc(Cl)cc1)NCCN1CCN(C(=O)Cc2ccc(Cl)cc2)CC1 showed an inhibition of -8.32%. Cc1ccc(C)c(NC2=NCCCS2)c1 gave an inhibition of -6%. With O=C1NC(=O)N(Cc2ccco2)C(=O)/C1=C\c1ccc(-c2ccc(F)cc2)o1 the inhibition was 5.05%. O=C(NCC(c1cccnc1)N1CCN(c2ccccc2)CC1)Oc1ccccc1 (stereo not given) showed an inhibition of -0.44%.
